In ChEMBL document CHEMBL1148788 (J Med Chem, 2007):
Several values for one entry are separate records, joined by “and”; a condition that tells them apart may be missing. Equal values may be shown once. Activity calls are given as the source filed them. No cut-off for these calls is given here.

Key:
[1] = Antagonist activity at human alpha7nAChR Y93A mutant co-expressed with human Ric3 in tsA201 cells by FMP assay; assay type: functional, cell-based
[2] = Antagonist activity at human alpha7nAChR W149A mutant co-expressed with human Ric3 in tsA201 cells by FMP assay; assay type: functional, cell-based
[3] = Antagonist activity at human alpha7 nAChR W149Y mutant co-expressed with human Ric3 in tsA201 cells by FMP assay; assay type: functional, cell-based
[4] = Antagonist activity at human alpha-7 nAChR Y188A mutant coexpressed with human Ric3 in tsA201 cells by FMP assay; assay type: functional, cell-based
[5] = Antagonist activity at human alpha-7 nAChR Y195A mutant coexpressed with human Ric3 in tsA201 cells by FMP assay; assay type: functional, cell-based
[6] = Displacement of [3H]methyllycaconitine from chimeric alpha-7nAChR D197A mutant/5HT3A receptor in tsA201 cells; assay type: cell-based, Homo sapiens
How it was run: (§1)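 tsA-201 cells transiently transfected with 4 µg WT or mutant α7/5-HT3A chimera and assayed 2 days later. Membranes washed twice at 50000g in 50 mM Tris-HCl pH 7.2. Incubated with 0.5 nM [3H]MLA and compound for 2.5 h at room temperature with shaking; nonspecific binding with 5 mM (S)-nicotine. PEI-soaked GF/C filtration, scintillation counting. Ki derived; duplicate, 3–7 experiments.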

tsA201 [7] = test: Displacement of [3H]methyllycaconitine from chimeric alpha-7nAChR W55A/Y195A mutant /5HT3A receptor in tsA201 cells; assay type: cell-based; conditions: Homo sapiens; how it was run: as §1
[8] = Displacement of [3H]methyllycaconitine from chimeric alpha-7nAChR K145R mutant /5HT3A receptor in tsA201 cells; assay type: cell-based, Homo sapiens; how it was run: as §1
[9] = target: Neuronal acetylcholine receptor; alpha4/beta2 (Rattus norvegicus, UniProt P09483+P12390); test: Displacement of [3H]epibatidine from rat recombinant alpha-4-beta-2 nAChR in HEK293 cell line; assay type: cell-based
Neuronal acetylcholine receptor; alpha4/beta2, sequence (P09483 whole entry): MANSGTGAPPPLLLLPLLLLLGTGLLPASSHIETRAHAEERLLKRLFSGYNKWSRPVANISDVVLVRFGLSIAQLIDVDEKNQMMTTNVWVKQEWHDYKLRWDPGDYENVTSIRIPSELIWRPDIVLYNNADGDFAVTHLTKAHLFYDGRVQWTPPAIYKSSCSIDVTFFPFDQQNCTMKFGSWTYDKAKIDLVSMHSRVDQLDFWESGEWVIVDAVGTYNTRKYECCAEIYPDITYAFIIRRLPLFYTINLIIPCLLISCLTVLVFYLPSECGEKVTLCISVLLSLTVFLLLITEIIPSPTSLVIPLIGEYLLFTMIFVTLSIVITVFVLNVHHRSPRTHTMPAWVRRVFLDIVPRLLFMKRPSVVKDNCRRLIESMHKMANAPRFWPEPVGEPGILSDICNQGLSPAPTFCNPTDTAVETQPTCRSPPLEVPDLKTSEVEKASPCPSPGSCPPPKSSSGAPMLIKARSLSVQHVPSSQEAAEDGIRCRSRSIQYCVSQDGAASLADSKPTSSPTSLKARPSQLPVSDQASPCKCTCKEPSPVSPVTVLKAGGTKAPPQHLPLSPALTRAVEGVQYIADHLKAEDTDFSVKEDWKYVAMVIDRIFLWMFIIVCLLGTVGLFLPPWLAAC
Neuronal acetylcholine receptor; alpha4/beta2, sequence (P12390 whole entry): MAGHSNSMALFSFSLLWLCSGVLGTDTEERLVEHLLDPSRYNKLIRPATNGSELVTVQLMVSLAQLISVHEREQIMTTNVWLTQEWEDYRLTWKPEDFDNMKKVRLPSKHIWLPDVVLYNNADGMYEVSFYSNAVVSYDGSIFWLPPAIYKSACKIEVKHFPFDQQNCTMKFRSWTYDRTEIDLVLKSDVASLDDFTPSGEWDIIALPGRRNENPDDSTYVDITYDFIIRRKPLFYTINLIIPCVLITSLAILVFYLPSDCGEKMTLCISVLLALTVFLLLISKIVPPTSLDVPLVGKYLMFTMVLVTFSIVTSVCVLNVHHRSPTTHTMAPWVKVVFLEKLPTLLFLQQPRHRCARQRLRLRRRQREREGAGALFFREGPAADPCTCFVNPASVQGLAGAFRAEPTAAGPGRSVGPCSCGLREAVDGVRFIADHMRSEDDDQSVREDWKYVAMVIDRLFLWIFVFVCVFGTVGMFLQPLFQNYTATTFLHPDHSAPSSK

[10] = target: T1, Neuronal acetylcholine receptor; alpha3/beta4 (Rattus norvegicus, UniProt P04757+P12392); test: Displacement of [3H]epibatidine from recombinant rat alpha-3-beta-4 nAChr in HEK293 cell line; assay type: cell-based
T1 sequence (P04757 whole entry): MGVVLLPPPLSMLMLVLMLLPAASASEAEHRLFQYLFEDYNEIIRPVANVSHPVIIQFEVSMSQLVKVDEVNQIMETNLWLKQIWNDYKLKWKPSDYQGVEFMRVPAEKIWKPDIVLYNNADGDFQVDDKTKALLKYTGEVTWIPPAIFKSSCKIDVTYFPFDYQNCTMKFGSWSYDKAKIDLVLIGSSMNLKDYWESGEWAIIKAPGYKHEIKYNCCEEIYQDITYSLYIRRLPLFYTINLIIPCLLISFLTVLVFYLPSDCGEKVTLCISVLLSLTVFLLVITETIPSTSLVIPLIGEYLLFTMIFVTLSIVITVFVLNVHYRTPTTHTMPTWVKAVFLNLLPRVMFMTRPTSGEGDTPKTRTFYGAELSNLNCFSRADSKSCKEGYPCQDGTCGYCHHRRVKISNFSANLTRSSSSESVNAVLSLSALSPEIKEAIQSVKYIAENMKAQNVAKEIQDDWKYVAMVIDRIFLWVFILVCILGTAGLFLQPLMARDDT
T1 sequence (P12392 whole entry): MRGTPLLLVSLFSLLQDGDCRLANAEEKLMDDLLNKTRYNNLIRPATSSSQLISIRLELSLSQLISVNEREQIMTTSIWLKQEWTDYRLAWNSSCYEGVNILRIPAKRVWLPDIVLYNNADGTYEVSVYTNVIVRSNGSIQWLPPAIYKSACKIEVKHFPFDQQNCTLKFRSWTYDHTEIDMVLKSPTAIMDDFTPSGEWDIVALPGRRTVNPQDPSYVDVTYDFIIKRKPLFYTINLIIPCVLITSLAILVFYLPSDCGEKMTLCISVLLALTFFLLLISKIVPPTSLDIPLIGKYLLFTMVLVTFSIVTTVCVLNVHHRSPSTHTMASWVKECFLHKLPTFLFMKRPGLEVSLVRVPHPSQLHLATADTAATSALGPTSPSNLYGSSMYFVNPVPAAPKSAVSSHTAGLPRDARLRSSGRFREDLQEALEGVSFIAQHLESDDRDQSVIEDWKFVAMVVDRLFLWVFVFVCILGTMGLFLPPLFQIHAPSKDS

[11] = target: Neuronal acetylcholine receptor; alpha4/beta4 (Rattus norvegicus, UniProt P09483+P12392); test: Displacement of [3H]epibatidine from recombinant rat alpha-4-beta-4 nAChr in HEK293 cell line; assay type: cell-based
Neuronal acetylcholine receptor; alpha4/beta4, sequence (P09483 whole entry): as the sequence (P09483 whole entry) above
Neuronal acetylcholine receptor; alpha4/beta4, sequence (P12392 whole entry): as the sequence (P12392 whole entry) above

[12] = target: T2, Neuronal acetylcholine receptor subunit alpha-7 (Homo sapiens, UniProt P36544); test: Displacement of [3H]methyllycaconitine from human alpha-7 in tsA201 cells coexpressed with 5HT3A receptor; assay type: cell-based
Target sequence in this assay (P36544 whole entry): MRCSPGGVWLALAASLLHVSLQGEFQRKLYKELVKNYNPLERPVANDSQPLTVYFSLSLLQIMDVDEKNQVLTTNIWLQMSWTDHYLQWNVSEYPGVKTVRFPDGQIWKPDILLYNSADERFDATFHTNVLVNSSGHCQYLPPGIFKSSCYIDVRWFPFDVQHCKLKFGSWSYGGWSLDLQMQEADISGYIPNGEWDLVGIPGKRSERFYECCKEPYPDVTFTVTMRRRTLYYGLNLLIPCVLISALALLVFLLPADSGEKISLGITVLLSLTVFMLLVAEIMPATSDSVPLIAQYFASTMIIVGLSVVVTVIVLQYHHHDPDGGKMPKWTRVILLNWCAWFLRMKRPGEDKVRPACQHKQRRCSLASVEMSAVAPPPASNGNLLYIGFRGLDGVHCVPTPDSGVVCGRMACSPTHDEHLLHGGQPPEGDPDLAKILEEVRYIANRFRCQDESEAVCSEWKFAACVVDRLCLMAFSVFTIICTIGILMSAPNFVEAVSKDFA

[13] = target: T2, Neuronal acetylcholine receptor subunit alpha-7; test: Displacement of [3H]methyllycaconitine from alpha7 nAChR in tsA201 cells co-expressed with Ric3; assay type: cell-based
Target sequence in this assay (P36544 whole entry): as above

[14] = target: T3, 5-hydroxytryptamine receptor 3A (Homo sapiens, UniProt P46098); test: Displacement of [3H]GR65630 from human 5HT3A receptor in HEK293 cells; assay type: cell-based
T3 sequence (P46098 whole entry): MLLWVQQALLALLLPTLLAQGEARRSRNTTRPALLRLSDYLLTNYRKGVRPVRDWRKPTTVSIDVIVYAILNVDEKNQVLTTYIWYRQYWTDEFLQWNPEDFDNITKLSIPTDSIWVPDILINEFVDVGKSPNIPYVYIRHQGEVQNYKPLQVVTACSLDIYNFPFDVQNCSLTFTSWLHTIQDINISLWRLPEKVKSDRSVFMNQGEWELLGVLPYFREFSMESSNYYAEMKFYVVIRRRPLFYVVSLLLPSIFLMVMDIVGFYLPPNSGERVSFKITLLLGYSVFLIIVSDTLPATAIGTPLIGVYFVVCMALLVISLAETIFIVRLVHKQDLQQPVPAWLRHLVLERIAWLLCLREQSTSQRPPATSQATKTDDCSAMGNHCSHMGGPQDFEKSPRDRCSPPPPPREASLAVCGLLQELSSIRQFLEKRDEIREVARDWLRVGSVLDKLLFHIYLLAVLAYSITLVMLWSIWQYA

[15] = target: T2, Neuronal acetylcholine receptor subunit alpha-7; test: Antagonist activity at human alpha-7 nAChR in tsA201 cells coexpressed with Ric3 by FMP assay; assay type: functional, cell-based
Target sequence in this assay (P36544 whole entry): as the sequence (P36544 whole entry) above

[16] = target: T1, Neuronal acetylcholine receptor; alpha3/beta4; test: Antagonist activity at rat alpha3beta4 nAChR expressed in HEK293 cells by FMP assay; assay type: functional, cell-based, Homo sapiens; conditions: read-out: IC50
[17] = target: T3, 5-hydroxytryptamine receptor 3A; test: Antagonist activity at human 5HT3A receptor expressed in HEK293 cells by FMP assay; assay type: functional, cell-based; conditions: read-out: IC50
cells = assay type: functional, cell-based; conditions: Homo sapiens, HEK293
[18] = target: T4, Glycine receptor subunit alpha-1 (Homo sapiens, UniProt P23415); test: Antagonist activity at human glycine alpha-1 receptor in HEK293 cells by FMP assay; assay type: functional, cell-based
T4 sequence (P23415 whole entry): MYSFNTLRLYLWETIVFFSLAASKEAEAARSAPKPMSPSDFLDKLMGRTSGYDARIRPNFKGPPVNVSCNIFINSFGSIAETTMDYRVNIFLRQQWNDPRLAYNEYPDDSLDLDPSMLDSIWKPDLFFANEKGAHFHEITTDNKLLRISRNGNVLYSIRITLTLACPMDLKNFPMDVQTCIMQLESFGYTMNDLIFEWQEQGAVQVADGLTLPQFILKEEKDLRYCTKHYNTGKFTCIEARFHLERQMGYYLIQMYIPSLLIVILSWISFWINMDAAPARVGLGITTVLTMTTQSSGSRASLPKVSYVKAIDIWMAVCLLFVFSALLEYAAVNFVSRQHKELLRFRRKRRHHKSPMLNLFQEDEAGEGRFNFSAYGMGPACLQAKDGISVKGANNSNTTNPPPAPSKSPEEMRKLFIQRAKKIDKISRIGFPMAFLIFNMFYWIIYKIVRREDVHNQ

[19] = target: T2, Neuronal acetylcholine receptor subunit alpha-7; test: Displacement of [3H]methyllycaconitine from chimeric alpha7nAChR/5HT3A in tsA201 cells; assay type: cell-based
Target sequence in this assay (P36544 23-502 limits assumed): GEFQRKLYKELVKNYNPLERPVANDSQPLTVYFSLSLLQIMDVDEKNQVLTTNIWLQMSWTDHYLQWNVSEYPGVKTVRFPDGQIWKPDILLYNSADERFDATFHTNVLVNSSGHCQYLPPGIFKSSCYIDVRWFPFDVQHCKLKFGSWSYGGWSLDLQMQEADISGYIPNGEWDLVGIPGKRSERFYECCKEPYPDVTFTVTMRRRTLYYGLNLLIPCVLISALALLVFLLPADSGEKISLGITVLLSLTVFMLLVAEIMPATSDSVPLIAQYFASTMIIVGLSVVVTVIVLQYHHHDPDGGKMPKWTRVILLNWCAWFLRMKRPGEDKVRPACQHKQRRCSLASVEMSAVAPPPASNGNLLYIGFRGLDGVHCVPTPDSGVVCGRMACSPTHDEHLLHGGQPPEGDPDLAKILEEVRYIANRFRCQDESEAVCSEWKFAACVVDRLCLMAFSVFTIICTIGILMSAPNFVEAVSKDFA

[20] = Displacement of [3H]methyllycaconitine from chimeric alpha-7nAChR W55A mutant /5HT3A receptor in tsA201 cells; assay type: cell-based, Homo sapiens; how it was run: as §1
[21] = Displacement of [3H]methyllycaconitine from chimeric alpha7nAChR W55Y mutant/5HT3A receptor in tsA201 cells; assay type: cell-based, Homo sapiens; how it was run: as §1
[22] = Displacement of [3H]methyllycaconitine from chimeric alpha7nAChR R79A mutant/5HT3A receptor R79A mutant in tsA201 cells; assay type: cell-based, Homo sapiens; how it was run: as §1
tsA201 [23] = test: Displacement of [3H]methyllycaconitine from chimeric alpha-7nAChR Y93A mutant/5HT3A receptor in tsA201 cells; assay type: cell-based; conditions: Homo sapiens; how it was run: as §1
[24] = Displacement of [3H]methyllycaconitine from chimeric alpha-7nAChR N107A mutant/5HT3A receptor in tsA201 cells; assay type: cell-based, Homo sapiens; how it was run: as §1
[25] = Displacement of [3H]methyllycaconitine from chimeric alpha7nAChR K145A mutant/5HT3A receptor in tsA201 cells; assay type: cell-based, Homo sapiens; how it was run: as §1
[26] = Displacement of [3H]methyllycaconitine from chimeric alpha-7nAChR S148A mutant /5HT3A receptor in tsA201 cells; assay type: cell-based, Homo sapiens; how it was run: as §1
tsA201 [27] = test: Displacement of [3H]methyllycaconitine from chimeric alpha-7nAChR W149A mutant/5HT3A receptor in tsA201 cells; assay type: cell-based; conditions: Homo sapiens; how it was run: as §1
tsA201 [28] = test: Displacement of [3H]methyllycaconitine from chimeric alpha-7nAChR W149Y mutant/5HT3A receptor W149Y mutant in tsA201 cells; assay type: cell-based; conditions: Homo sapiens; how it was run: as §1
[29] = Displacement of [3H]methyllycaconitine from chimeric alpha-7nAChR S150A mutant/5HT3A receptor in tsA201 cells; assay type: cell-based, Homo sapiens; how it was run: as §1
[30] = Displacement of [3H]methyllycaconitine from chimeric alpha-7nAChR Y168A mutant/5HT3A receptor in tsA201 cells; assay type: cell-based, Homo sapiens; how it was run: as §1
tsA201 [31] = test: Displacement of [3H]methyllycaconitine from chimeric alpha-7nAChR Y188A mutant/5-HT3A receptor in tsA201 cells; assay type: cell-based; conditions: Homo sapiens; how it was run: as §1
[32] = Displacement of [3H]methyllycaconitine from chimeric alpha7nAChR Y195A mutant/5HT3A receptor in tsA201 cells; assay type: cell-based, Homo sapiens; how it was run: as §1
[33] = Displacement of [3H]methyllycaconitine from chimeric alpha-7nAChR Y195F mutant/5HT3A receptor in tsA201 cells; assay type: cell-based, Homo sapiens; how it was run: as §1
[34] = target: T2, Neuronal acetylcholine receptor subunit alpha-7
Target sequence in this assay (P36544 whole entry): as the sequence (P36544 whole entry) above

Structure (SMILES): CC(=O)OCC[N+](C)(C)C [ACETYLCHOLINE]
- EC50 ([1]; read-out: EC50): 81 µM
- EC50 ([1]; read-out: pEC50 (converted)): 81.3 µM
- EC50 ([2]; read-out: EC50): > 30000 µM
- EC50 ([2]; read-out: pEC50 (converted)): > 31600 µM
- EC50 ([3]; read-out: EC50): 1500 µM
- EC50 ([3]; read-out: pEC50 (converted)): 1580 µM
- EC50 ([4]; read-out: EC50): 3900 µM
- EC50 ([4]; read-out: pEC50 (converted)): 3890 µM
- EC50 ([5]; read-out: EC50): 260 µM
- EC50 ([5]; read-out: pEC50 (converted)): 257 µM

Structure (SMILES): C[N+]12CC[C@@H]3[C@@H]4[C@@H]5[C@@H](OCC=C(C1)[C@@H]5C[C@@H]32)N1c2ccccc2[C@@]23CC[N+]5(C)CC6=CCO[C@H]([C@@H]([C@H]12)[C@H]6C[C@@H]35)N4c1ccccc1.[I-].[I-] (stereo partly drawn)
- Ki [6]: 0.55 µM
- pKi [6]: 6.26
- Activity (tsA201 [7]): inactive
- Ki [8]: 0.43 µM
- pKi [8]: 6.37
- IC50 ([1]; read-out: IC50): 1.3 µM
- IC50 ([1]; read-out: pIC50 (converted)): 1.32 µM
- IC50 ([3]; read-out: IC50): 2.7 µM
- IC50 ([3]; read-out: pIC50 (converted)): 2.69 µM
- IC50 ([4]; read-out: IC50): 2.5 µM
- IC50 ([4]; read-out: pIC50 (converted)): 2.45 µM
- IC50 ([5]; read-out: IC50): 7.1 µM
- IC50 ([5]; read-out: pIC50 (converted)): 7.08 µM
- pKi ([9]; hek293): < 4
- Ki ([9]; read-out: Ki): > 100 µM
- Ki [10]: 30 µM
- Ki [11]: > 100 µM
- pKi ([11]; hek293): < 4
- Ki ([12]; read-out: Ki): 0.3 µM
- Ki ([12]; read-out: pKi (converted)): 0.316 µM
- Ki ([13]; read-out: Ki): 0.21 µM
- Ki ([13]; read-out: pKi (converted)): 0.2 µM
- Ki [14]: 11 µM
- IC50 ([15]; read-out: IC50): 1.5 µM
- IC50 ([15]; read-out: pIC50 (converted)): 1.48 µM
- IC50 [16]: 30 µM
- IC50 [17]: 30 µM
- IC50 (cells; read-out: IC50): > 100 µM
- IC50 (cells; read-out: pIC50 (converted)): > 100 µM
- IC50 [18]: > 100 µM
- pIC50 ([18]; hek293): < 4
- Ki [19]: 0.33 µM
- pKi [19]: 6.48
- Ki [20]: 0.85 µM
- pKi [20]: 6.07
- Ki [21]: 0.3 µM
- pKi [21]: 6.53
- Ki [22]: 0.66 µM
- pKi [22]: 6.18
- Activity (tsA201 [23]): inactive
- Ki [24]: 0.33 µM
- pKi [24]: 6.48
- Ki [25]: 0.25 µM
- pKi [25]: 6.6
- Ki [26]: 0.79 µM
- pKi [26]: 6.1
- Activity (tsA201 [27]): inactive
- Activity (tsA201 [28]): inactive
- Ki [29]: 0.5 µM
- pKi [29]: 6.3
- Ki [30]: 0.31 µM
- pKi [30]: 6.51
- Activity (tsA201 [31]): inactive
- Ki [32]: 2.9 µM
- pKi [32]: 5.54
- Ki [33]: 0.39 µM
- pKi [33]: 6.41
- IC50 [34]: 1.5 µM and 1.51 µM
